Screening results: PubChem, several laboratories
PGE2 EP2 inh: human EP2 receptor antagonists, primary screen, TR-FRET cAMP, C6 glioma cells; inhibition, % at 25 µM; AID 1422, 2008; 0.52% of 260,000 active; Prostaglandin E2 receptor EP2 subtype (Homo sapiens), P43116; C6 glioma cells expressing human EP2; cells stimulated with saturating PGE2;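 active = percent inhibition above 40 after rounding to a whole number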;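 note: rat C6 glioma host cells with rolipram phosphodiesterase inhibitor present; the protocol text gives 20 µM as final concentration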
Target sequence (P43116 whole entry, looked up): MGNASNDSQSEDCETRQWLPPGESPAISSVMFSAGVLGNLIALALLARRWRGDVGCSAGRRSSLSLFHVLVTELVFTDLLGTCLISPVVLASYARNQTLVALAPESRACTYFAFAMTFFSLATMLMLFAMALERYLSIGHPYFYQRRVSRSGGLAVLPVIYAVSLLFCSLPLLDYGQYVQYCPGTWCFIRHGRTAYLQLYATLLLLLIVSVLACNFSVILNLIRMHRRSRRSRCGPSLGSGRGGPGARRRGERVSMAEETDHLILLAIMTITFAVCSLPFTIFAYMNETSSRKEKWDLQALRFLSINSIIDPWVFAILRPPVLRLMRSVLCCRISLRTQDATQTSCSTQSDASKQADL
Thrombin inh: human alpha-thrombin inhibitors, primary screen, counter-screen for coagulation protease inhibitor project, biochemical, 1536-well, fluorogenic AMC substrate; Prothrombin (Homo sapiens), P00734; Boc-VPR-AMC fluorogenic substrate cleavage; inhibition, % at 5 µM; 0.26% of 220,000 active; AID 1046, 2008;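 active = inhibition at or above 40%; inactive = inhibition below 40%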;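 note: 0% = enzyme with no compound and 100% = wells without enzyme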
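Assay system: human alpha-thrombin enzyme. Reagent: Boc-VPR-AMC substrate, 15 µM final. Compound dosing: one concentration per compound, 5 µM, with 0.2% DMSO. Incubation: room-temperature reaction. Technique: AMC fluorescence, 355/460 nm. Measure: % inhibition relative to enzyme controls and enzyme-free blanks.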
EP2 mod: EP2 receptor modulators, cAMP readout, primary screen, cell-based, HTRF cAMP, PGE2 stimulation; 0.83% of 260,000 active; EP2-expressing cells, cAMP HTRF FRET, PGE2 co-stimulation; Prostaglandin E2 receptor EP2 subtype (Homo sapiens), P43116; induction, % at 25 µM;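 active = compounds whose cAMP rise, as percent of the full-agonist control response, exceeds 60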;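 note: rat C6 glioma line stably carrying human EP2 under a CMV promoter; the protocol text gives 20 µM as final concentration; 100% = response of wells given 1 µM PGE2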
FXIIa inh: human FXIIa protease inhibitors, primary screen, biochemical, 1536-well | inhibition, % at 5 µM | 0.3% of 220,000 active | Coagulation factor XII (Homo sapiens), P00748 | AID 800, 2007 | purified FXIIa, Boc-QGR-AMC fluorogenic substrate, 2 h; in the data active = inhibition above about 40%;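 note: 0% = enzyme with no compound and 100% = blank without enzyme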
KLK5 inh: human KLK5 protease inhibitors, primary screen, biochemical, 1536-well; 0.59% of 210,000 active; inhibition, % at 5 µM; Kallikrein-5 (Homo sapiens), Q9Y337; recombinant hK5, fluorogenic AMC substrate cleavage;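 active = inhibition of 40% or more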;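 note: 0% = enzyme controls without compound and 100% = no-enzyme blanks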
Target sequence (Q9Y337 67-293 limits assumed): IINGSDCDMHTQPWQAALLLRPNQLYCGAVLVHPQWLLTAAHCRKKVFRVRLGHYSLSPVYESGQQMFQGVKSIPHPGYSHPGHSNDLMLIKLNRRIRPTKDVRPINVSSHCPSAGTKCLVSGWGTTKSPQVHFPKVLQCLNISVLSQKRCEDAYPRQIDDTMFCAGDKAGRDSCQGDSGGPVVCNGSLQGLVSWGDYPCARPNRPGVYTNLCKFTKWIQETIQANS
FXIa inh 1536: human FXIa protease inhibitors, primary screen, biochemical, 1536-well. purified FXIa, Boc-Glu-Ala-Arg-AMC fluorogenic substrate. AID 798, 2007. inhibition, % at 5 µM. 0.14% of 220,000 active. Coagulation factor XI (Homo sapiens), P03951;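 active = inhibition of at least 40%; inactive = inhibition below 40%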;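 note: fluorescence of freed AMC excited at 355 nm; 0% = enzyme without compound and 100% = no enzyme blank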
* = called active by the depositor; x = no result given; ! = repeats disagree. Shown are actives, neighbours in structure and some others; about 2.1% of the full set was active somewhere.

SMILES	PGE2 EP2 inh	Thrombin inh	EP2 mod	FXIIa inh	KLK5 inh	FXIa inh 1536
O=C(NCc1ccccc1Cl)c1cccc(C(F)(F)F)c1	1.6	39.9	22.4	13.5	40.6*	-2.2
COC(=O)NCC(c1ccco1)N1CCN(c2ccc(F)cc2)CC1 (stereo unspecified)	2.1	27.4	15.1	-2.3	43.3*	0.5
CCN(CC)CCCN1C(=O)C(O)=C(C(=O)c2ccco2)C1c1cccc(Cl)c1 (stereo unspecified)	8.5	x	3.9	x	x	x
CCOC(=O)C1=C(C)NC(=S)N(C(C)=O)C1c1ccc(OC)c(OC)c1 (stereo unspecified)	2.9	21.4	-0.3	47.5*	47.7*	17.4
CCC(=O)Nc1ccc(C(=O)CSc2nc3ccccc3cc2CC)cc1	11.1	104.4*	-19.3	21.2	59.6*	0.9
CNc1oc(-c2ccc(C)cc2)nc1P(=O)(c1ccccc1)c1ccccc1	7.6	4.3	60.5*	7.6	-14.3	5.5
COc1ccc(C(=O)CCC(=O)N2CCC(O)(c3ccccc3C)CC2)cc1C	7.3	x	-41.5	x	x	x
O=C(NCc1cccc(Cl)c1)c1cccc(C(F)(F)F)c1	6.8	-0.6	-13.9	9.5	-21.8	5.2
O=C(NC1CCCC1)C1CCCN1C(=O)Nc1ccccc1Cl (stereo unspecified)	x	-15.3	-27.3	16.5	-4.7	-1.6
CSc1nc(N2CCOCC2)c2sccc2n1	4.6	-4.7	5.5	-1.8	-11.9	-4.8
O=C1c2ccc(O)c(O)c2C(=O)c2c(O)ccc(O)c21	13.0	x	18.6	x	x	x
COc1cccc(NC(=O)Nc2ccc3c(c2)N(C)C(=O)CS3)c1	42.3*	2.0	-36.4	11.8	-0.7	4.6
Cc1c(Cl)cnc(NC(=O)COC(=O)c2ccc3c(c2)OCO3)c1Cl	3.1	27.4	-12.3	13.0	40.6*	10.4
CCOC(=O)CSc1nnc(-c2ccccc2)o1	7.8	0.1	15.8	30.1	-5.8	43.6*
Cc1cc2c(C)ccc(C)c2nc1SCC(=O)c1cccs1	4.0	7.0	62.6*	2.9	9.4	2.9
C=CCSc1nc(C)c(CC=C)c(=O)[nH]1	3.4	-0.2	3.2	53.2*	1.7	30.3
C[C@H](CCC(=O)O)[C@H]1CC[C@@]2(C)[C@@H]3C(=O)C[C@H]4C(C)(C)[C@@H](O)CC[C@]4(C)[C@H]3C(=O)C[C@]12C	46.3*	x	31.5	x	x	x
NNC(=O)CNC(c1ccccc1)c1cc(Br)ccc1NC(=O)c1cccc(Cl)c1 (stereo unspecified)	3.8	-5.5	27.6	4.2	-16.7	-1.3
COc1ccccc1N1CCN(C(c2ccccc2)c2nnnn2Cc2ccc3c(c2)OCO3)CC1 (stereo unspecified)	8.8	x	8.8	x	x	x
CC(/C=N/NC(=O)Cn1nnc(N)n1)=C\c1ccc(C(C)C)cc1	2.5	-6.7	89.2*	8.7	0.0	-0.1
Cc1cc(Cl)ccc1OCC(=O)Nc1nnn(C)n1	6.5	x	-17.6	x	x	x
CC1CCc2c(sc(NC(=O)COC(=O)C3CCCO3)c2C#N)C1 (stereo unspecified)	2.7	45.2*	-13.2	23.7	23.6	26.5
CCn1c(COc2cccc(C)c2)nnc1SCC(=O)N1CCCCC1	2.9	x	29.7	x	x	x
COc1ccc(C2(C(=O)N3CCC4(CC3)NC(=O)c3ccccc3O4)CCCC2)cc1	6.4	x	4.4	x	x	x
COc1cccc2sc(NC(=O)c3ccc(S(=O)(=O)N4CCOCC4)cc3)nc12	11.3	19.1	-30.1	40.8*	31.8	15.6
SMILES	PGE2 EP2 inh	Thrombin inh	EP2 mod	FXIIa inh	KLK5 inh	FXIa inh 1536
COc1ccc2c(c1)C(c1ccc(N3CCOCC3)cc1)=NNC(c1cccnc1)=N2	3.1	28.2	18.9	13.1	93.8*	7.2
COc1cccc2sc(/N=C/N(C)C)nc12	12.7	22.3	1.7	46.3*	35.5	24.4
CCCOc1ccccc1C1NC(=O)NC(C)=C1C(=O)OCc1ccccc1 (stereo unspecified)	11.9	-3.9	64.2*	2.4	-4.6	13.1
Cc1cc(Cl)ccc1N=c1ssnc1Cl	76.5*	3.1	-54.7	12.2	-8.8	3.7
CCC1c2ccc(C)n2CCN1C(=O)Nc1ccccc1C(=O)OC (stereo unspecified)	10.7	-4.1	49.9	4.4	-12.2	-3.4
CCN(CC)CC(=O)Nc1cc(N(C)C)nc2ccccc12	9.1	-1.5	-12.8	10.2	-2.7	2.3
Cn1c2ccccc2c2cc(C(=O)OCC(=O)N3CC(=O)Nc4ccccc43)sc21	53.0*	1.0	-34.9	13.6	4.5	3.6
Cc1ccc2c(c1)CC1(CN2C)C(=O)OC(C)(C)OC1=O	12.9	72.7*	17.7	16.2	8.9	13.6
NNC(=O)c1cccc(Cn2cc(Br)c([N+](=O)[O-])n2)c1	3.9	-1.9	-6.5	5.7	1.0	0.8
COc1cc(C2Nc3c(Cl)cc(Cl)cc3C3C=CCC32)cc(OC)c1OC (stereo unspecified)	11.3	x	62.4*	x	x	x
CCc1ccc(/C=C2/C(=O)N(c3ccccc3)C(=S)N2CC(=O)OC)s1	9.1	-5.4	20.9	3.0	-0.8	2.6
Cc1ccc(S(=O)(=O)NN2C(=O)/C(=C/c3cccs3)SC2=S)cc1	13.2	-3.0	-21.7	7.3	0.3	1.5
CCOC(=O)C1=NN(c2ccccc2)C2(S1)SC(C(C)=O)=C(C)N2c1ccccc1 (stereo unspecified)	2.5	0.6	63.3*	-0.4	-12.3	1.0
CCOC(=O)CSc1ncc(-c2ccccc2)cn1	3.5	-12.3	13.9	-8.5	3.5	0.9
Cc1cc(C)c2[nH]c(=O)c(C(c3nnnn3C(C)(C)C)N3CCN(C4CCCCC4)CC3)cc2c1 (stereo unspecified)	11.1	x	7.3	x	x	x
Cc1cc2ccccc2n2c(=O)n(CCNC(=O)C3CCCO3)nc12 (stereo unspecified)	8.9	x	-10.5	x	x	x
Cc1[nH]c(=O)[nH]c(=O)c1/C=N/NC(=O)[C@@H](N)CC(C)C	7.0	3.3	-18.8	45.1*	21.2	30.6
COc1cccc(CN(C)C(=O)CCc2nnc(-c3ccsc3)o2)c1	8.2	94.1*	18.8	9.1	3.1	-0.1
CCOC(=O)C1CCN(Cc2nc(-c3ccc(OC)c(OC)c3)no2)CC1	11.0	-6.7	-11.2	8.0	-9.4	-5.8
COC(=O)c1cc2ccccn2c2c(C(=O)OC)c(C(=O)OC)cc1-2	41.0*	0.4	-34.5	9.6	-26.9	-11.8
CCC(=O)n1nc(-c2ccc(Cl)cc2)nc1NCc1ccccc1	7.8	70.5*	28.6	13.6	-8.6	4.2
O=C(NCC1CC1)C1CCN(S(=O)(=O)c2ccccc2)CC1	12.8	x	-2.1	x	x	x
Cn1c(=O)[nH]c(=O)c2c1nc(SCC(O)CCl)n2CCCc1ccccc1 (stereo unspecified)	9.1	x	-18.7	x	x	x
Cc1noc(C)c1CCC(=O)N1CCC(C(=O)c2cccnc2)CC1	9.4	x	-12.0	x	x	x
Cn1cc(CN(CCCn2ccnc2)Cc2cccc(F)c2)c2cc(F)ccc21	2.9	x	32.5	x	x	x
